We go through 14 compounds from publication PMC12612033 (Scientific Reports, 2025).

Structures are written as SMILES.

Assay [1] deals with Saccharomyces cerevisiae α-glucosidase (Saccharomyces cerevisiae, UniProt P53341). Briefly: α-Glucosidase inhibition assay. Type of assay: biochemical.
Assay [2] addresses T1, α-glucosidase (Saccharomyces cerevisiae, UniProt P53341). The assay is described as follows: α-Glucosidase kinetic study. The settings on record: Lineweaver–Burk plot; Km increases, Vmax unchanged. Format: biochemical.
The target in assay [3] is T1, α-glucosidase. Briefly: Circular dichroism spectroscopy of α-glucosidase secondary structure. The settings on record: CD, α-glucosidase in the presence of 9s. The gist of the method: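 Far-UV CD spectra (190–240 nm) recorded for yeast α-glucosidase alone and for its complex with the test compound. Spectra were deconvoluted into α-helix, β-sheet, β-turn and random-coil fractions, and the complex was compared with native enzyme.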
(CD spectra are sensitive to the conformation of chiral molecules.)

Assay [4] relates to α-amylase. Briefly: α-Amylase inhibition assay. Particulars: at a concentration of 100 µM, mean ± SD. Type of assay: biochemical.

T1 sequence (P53341 whole entry): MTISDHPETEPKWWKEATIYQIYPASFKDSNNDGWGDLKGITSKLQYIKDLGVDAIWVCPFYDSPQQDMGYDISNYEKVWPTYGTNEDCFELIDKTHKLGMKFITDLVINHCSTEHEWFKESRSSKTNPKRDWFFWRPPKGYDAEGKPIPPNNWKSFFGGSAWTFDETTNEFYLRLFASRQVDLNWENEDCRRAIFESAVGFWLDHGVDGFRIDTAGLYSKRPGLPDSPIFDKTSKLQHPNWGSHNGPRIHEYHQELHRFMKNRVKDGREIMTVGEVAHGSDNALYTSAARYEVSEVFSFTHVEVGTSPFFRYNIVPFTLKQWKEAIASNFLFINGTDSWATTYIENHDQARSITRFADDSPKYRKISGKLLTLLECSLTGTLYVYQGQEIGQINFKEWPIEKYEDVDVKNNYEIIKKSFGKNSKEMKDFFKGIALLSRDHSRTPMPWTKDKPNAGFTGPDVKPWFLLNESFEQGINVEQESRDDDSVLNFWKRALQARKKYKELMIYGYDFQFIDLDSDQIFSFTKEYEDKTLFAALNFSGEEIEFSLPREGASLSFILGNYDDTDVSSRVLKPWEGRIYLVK
Chain of Saccharomyces cerevisiae α-glucosidase (P53341 whole entry): as above

Regarding `COc1ccc(-c2nc3ncnn3c(-c3ccccc3)c2N)cc1` [9m, 5-(4-Methoxyphenyl)-7-phenyl-[1,2,4]triazolo[1,5-a]pyrimidin-6-amine], in assay [1], the IC50 worked out at 72.4 ± 0.98 µM. In assay [1], `COc1ccc(-c2c(N)c(-c3ccccc3)nc3ncnn23)cc1` [9b, 7-(4-Methoxyphenyl)-5-phenyl-[1,2,4]triazolo[1,5-a]pyrimidin-6-amine] had an IC50 of 70.85 ± 0.27 µM. Still for that read-out and setting: the same measure for `COc1ccc(-c2nc3ncnn3c(-c3ccc(Cl)cc3)c2N)cc1` [9o, 7-(4-Chlorophenyl)-5-(4-methoxyphenyl)-[1,2,4]triazolo[1,5-a]pyrimidin-6-amine]: 37.18 ± 0.23 µM; for `Nc1c(-c2ccccc2)nc2ncnn2c1-c1cccs1` [9g, 5-Phenyl-7-(thiophen-2-yl)-[1,2,4]triazolo[1,5-a]pyrimidin-6-amine]: 140 ± 1.55 µM. Consider `Nc1c(-c2ccc(Cl)cc2)nc2ncnn2c1-c1ccc(Cl)cc1` [9s, 5,7-Bis(4-chlorophenyl)-[1,2,4]triazolo[1,5-a]pyrimidin-6-amine], for which inhibition in assay [1] was half-maximal at 24.32 ± 0.18 µM (IC50). For the same compound, the Mode of inhibition entry in assay [2] was “competitive”. In assay [3], the “Random coils content of α-glucosidase” value is recorded as 0%, the “α-Helix content of α-glucosidase” value came out at 41.2% and the “β-Turn content of α-glucosidase” value was determined as 51.4%.

In the case of `Nc1c(-c2ccccc2)nc2ncnn2c1-c1ccc(Cl)cc1` [9c, 7-(4-Chlorophenyl)-5-phenyl-[1,2,4]triazolo[1,5-a]pyrimidin-6-amine], half-maximal inhibition in assay [1] (IC50) required 56.2 ± 0.68 µM. As for `C[C@H]1O[C@H](O[C@H]2[C@H](O)[C@@H](O)[C@@H](O[C@H]3[C@H](O)[C@@H](O)C(O)O[C@@H]3CO)O[C@@H]2CO)[C@H](O)[C@@H](O)[C@@H]1N[C@H]1C=C(CO)[C@@H](O)[C@H](O)[C@H]1O` (stereo partly drawn) [Acarbose], the “Inhibition of α-amylase activity (%)” value in assay [4] was 50.1 ± 0.5%. The compound `Nc1c(-c2ccc(Cl)cc2)nc2ncnn2c1-c1ccccc1` [9q, 5-(4-Chlorophenyl)-7-phenyl-[1,2,4]triazolo[1,5-a]pyrimidin-6-amine] registered an IC50 in assay [1] of 58.11 ± 0.34 µM. Same read-out and setting: for `Cc1ccc(-c2nc3ncnn3c(-c3ccccc3)c2N)cc1` [9h, 7-Phenyl-5-(p-tolyl)-[1,2,4]triazolo[1,5-a]pyrimidin-6-amine] the value was 94.52 ± 0.72 µM; for `Nc1c(-c2ccccc2)nc2ncnn2c1-c1ccccc1` [9a, 5,7-Diphenyl-[1,2,4]triazolo[1,5-a]pyrimidin-6-amine], 97.02 ± 0.83 µM. Consider `Nc1c(-c2ccccc2)nc2ncnn2c1-c1ccc(Br)cc1` [9f, 7-(4-Bromophenyl)-5-phenyl-[1,2,4]triazolo[1,5-a]pyrimidin-6-amine], for which the half-maximal inhibitory concentration (IC50) in assay [1] amounted to 65.09 ± 0.38 µM. The same measure, in the same setting: for `Cc1ccc(-c2nc3ncnn3c(-c3cccs3)c2N)cc1` [9l, 7-(Thiophen-2-yl)-5-(p-tolyl)-[1,2,4]triazolo[1,5-a]pyrimidin-6-amine] the value was 151.3 ± 0.56 µM; for `COc1ccc(-c2nc3ncnn3c(-c3ccc(OC)cc3)c2N)cc1` [9n, 5,7-Bis(4-methoxyphenyl)-[1,2,4]triazolo[1,5-a]pyrimidin-6-amine], 52.66 ± 0.3 µM; for `COc1ccc(-c2c(N)c(-c3ccc(Cl)cc3)nc3ncnn23)cc1` [9r, 5-(4-Chlorophenyl)-7-(4-methoxyphenyl)-[1,2,4]triazolo[1,5-a]pyrimidin-6-amine], 41.5 ± 0.56 µM.

As usually defined, the IC50 is the concentration that gives 50% inhibition. A low value points to greater potency.
